Experimental data taken from ChEMBL document CHEMBL1155234, “Dialkylamino and nitrogen heterocyclic analogues of hexadecylphosphocholine and cetyltrimetylammonium bromide: effect of phosphate group and environment of the ammonium cation on their biological activity” (Eur J Med Chem, 2009).
Converted amounts (≈) assume the structure as drawn.

What was measured:
[1] = system: MDA-MB-231; experiment: Cytotoxicity against human MDA-MB-231 cells after 72 hrs by MTT assay; format: functional, cell-based; conditions: MDA-MB-231, 72 h
In short: (§1)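 MTT end-point assay. Cells were exposed to compound at 1×10^-4 to 1×10^-8 mol l⁻¹ final for 72 h. Seeding was 3×10^3 cells ml⁻¹ for A-549, MCF-7 and MDA-MB-231; 5×10^3 for HeLa; 1×10^4 for Jurkat and CCRF-CEM. Media were DMEM/10% FCS (A-549, MCF-7, MDA-MB-231) or RPMI-HEPES/10% FCS (others). Formazan was dissolved in SDS for 12 h and read at 540 nm against untreated control, in triplicate. IC50 was curve-fitted.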

[2] = system: MCF7; experiment: Cytotoxicity against human MCF7 cells after 72 hrs by MTT assay; format: functional, cell-based; conditions: MCF7, 72 h; in short: as §1
[3] = Toxicity in human erythrocytes assessed as hemolysis after 1 hr; format: cell-based, Erythrocyte
In short: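 Citrated human blood erythrocytes were washed three times in Ca/Mg-free PBS (2000g, 10 min) and resuspended in glucose-containing phosphate buffer, pH 7.4. They were diluted 1:10 into compound-containing buffer to a final 6.7–6.8×10^7 cells ml⁻¹ and incubated 1 h at 37 °C with shaking. After centrifugation, supernatant absorbance at 542 nm was compared with fully lysed controls (CTAB).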

[4] = system: A549; experiment: Cytotoxicity against human A549 cells after 72 hrs by MTT assay; format: functional, cell-based; conditions: A549, 72 h; in short: as §1
[5] = system: Jurkat; experiment: Cytotoxicity against human Jurkat cells after 72 hrs by MTT assay; format: functional, cell-based; in short: as §1
[6] = system: CCRF-CEM; experiment: Cytotoxicity against human CCRF-CEM cells after 72 hrs by MTT assay; format: functional, cell-based; in short: as §1
[7] = system: Acanthamoeba lugdunensis; experiment: Trophocidal activity against Acanthamoeba lugdunensis assessed as viability for 14 days by trypan blue exclusion assay; format: functional
In short: (§2)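 Trophozoites were grown axenically in PYG medium and seeded at 2×10^5 cells ml⁻¹ (100 µl), then mixed with compound in PYG at 37 °C. APCs were tested at 25–800 µM (six levels) and QUATs at 7.25–100 µM (five levels). Viability was scored by trypan blue exclusion. Eradication was confirmed by transfer to fresh PYG with growth monitored for 14 days. MTC was the lowest concentration giving 100% eradication.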

[8] = system: HeLa; experiment: Cytotoxicity against human HeLa cells after 72 hrs by MTT assay; format: functional, cell-based; in short: as §1
[9] = system: Candida albicans; experiment: Antifungal activity against Candida albicans CCM 8186 assessed as inhibition of colony formation after 24 hrs; format: functional
In short: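 C. albicans came from 24-h Sabouraud agar cultures and was suspended at 5×10^5 cells ml⁻¹ in physiological solution pH 7.2, adjusted to A540 = 0.35. It was mixed with aqueous compound and double-concentrated Sabouraud medium and incubated 24 h at 37 °C. Each well was then subcultured on Sabouraud agar for 24 h at 37 °C. MFC was the lowest concentration giving no colonies.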

[10] = system: Acanthamoeba polyphaga; experiment: Trophocidal activity against Acanthamoeba polyphaga 5SU assessed as viability for 14 days by trypan blue exclusion assay; format: functional; in short: as §2
[11] = system: Acanthamoeba castellanii; experiment: Trophocidal activity against Acanthamoeba castellanii 1BU assessed as viability for 14 days by trypan blue exclusion assay; format: functional; in short: as §2
[12] = system: Acanthamoeba lenticulata; experiment: Trophocidal activity against Acanthamoeba lenticulata 72/2 assessed as viability for 14 days by trypan blue exclusion assay; format: functional; in short: as §2

| Compound | IC50 [1] [µM] | IC50 [2] [µM] | EC50 at 1 hr [3] [µM] | IC50 [4] [µM] | IC50 [5] [µM] | IC50 [6] [µM] | MTC [7] [µM] | IC50 [8] [µM] | MFC ([9]; CCM 8186, 24 h) [µM] | MTC [10] [µM] | MTC [11] [µM] | MTC [12] [µM] | MFC [9] [µM] |
| --- | --- | --- | --- | --- | --- | --- | --- | --- | --- | --- | --- | --- | --- |
| CCCCCCCCCCCCCCCC[N+](C)(CCCC)CCCC.[Br-] | 2.55 | 0.68 | 25 | 0.64 | 0.76 | 0.91 | 25 | 0.9 | 9 |  |  |  |  |
| CCCCCCCCCCCCCCCCOP(=O)([O-])OCC[N+]1(C)CCOCC1 | 11.4 | 22.4 | 30 | 42 | 7.7 | 8.25 | 200 | 21.7 | 8 (≈ 3.6 µg/mL) |  |  |  |  |
| CCCCCCCCCCCCCCCC[N+]1(C)CCCCC1.[Br-] | 3.86 | 0.59 | 35 | 0.63 | 0.72 | 0.92 | 12.5 | 1.47 | 10 |  |  |  |  |
| CCCCCCCCCCCCCCCCOP(=O)([O-])OCC[N+](C)(CC)CC | 34.4 | 53.7 | 30 | 59.4 | 19.6 | 9 | 200 | 49.4 | 4 (≈ 1.74 µg/mL) |  |  |  |  |
| CCCCCCCCCCCCCCCCOP(=O)([O-])OCC[N+](C)(CCC)CCC | 40.6 | 50.6 | 30 | 55 | 28.6 | 19.2 | 400 | 55 | 16 (≈ 7.42 µg/mL) |  |  |  |  |
| CCCCCCCCCCCCCCCCOP(=O)([O-])OCC[N+](C)(C)C [MILTEFOSINE] | 37.6 | 39.2 | 30 | 44.7 | 10 | 13.5 | 400 | 41.6 | 4 (≈ 1.63 µg/mL) | 31.25 | 31.25 | 20 |  |
| CCCCCCCCCCCCCCCC[N+]1(C)CCCCCC1.[Br-] | 2.84 | 0.72 | 35 | 0.67 | 0.8 | 1 | 12.5 | 1.82 | 9 |  |  |  |  |
| CCCCCCCCCCCCCCCCOP(=O)([O-])OCC[N+]1(C)CCCCC1 | 51.7 | 54.8 | 25 | > 100 | 14 | 11.2 | 200 | 57.2 | 8 (≈ 3.58 µg/mL) |  |  |  |  |
| CCCCCCCCCCCCCCCCOP(=O)([O-])OCC[N+]1(C)CCCC1 | 37.9 | 39.3 | 30 | 53.2 | 10 | 9.3 | 200 | 46.2 | 8 (≈ 3.47 µg/mL) |  |  |  |  |
| CCCCCCCCCCCCCCCCOP(=O)([O-])OCC[N+]1(C)CCCCCC1 | 49.8 | 51.5 | 25 | 55.1 | 18.2 | 9.8 | 50 | 53.1 | 8 (≈ 3.69 µg/mL) |  |  |  |  |
| CCCCCCCCCCCCCCCC[N+]1(C)CCOCC1.[Br-] | 5.75 | 0.89 | 45 | 0.87 | 3.57 | 4.16 | 50 | 5.61 | 24 |  |  |  |  |
| CCCCCCCCCCCCCCCCOP(=O)([O-])OCC[N+]1(C)CCCCCCC1 | 45.6 | 53.3 | 30 | 55 | 38.6 | 43.8 | 50 | 55 | 8 (≈ 3.81 µg/mL) |  |  |  |  |
| CCCCCCCCCCCCCCCC[N+](C)(CCC)CCC.[Br-] | 4.27 | 0.8 | 30 | 0.75 | 0.85 | 1.96 | 25 | 1.68 | 19 |  |  |  |  |
| CCCCCCCCCCCCCCCC[N+]1(C)CCCCCCC1.[Br-] | 4.12 | 0.94 | 30 | 0.85 | 0.78 | 1 | 12.5 | 1.43 | 9 |  |  |  |  |
| CCCCCCCCCCCCCCCC[N+](C)(CC)CC.[Br-] | 4.9 | 0.65 | 40 | 0.62 | 0.8 | 2.1 | 25 | 1.38 | 10 |  |  |  |  |
| CCCCCCCCCCCCCCCC[N+]1(C)CCCC1.[Br-] | 3.8 | 0.62 | 35 | 0.53 | 0.82 | 1.35 | 12.5 | 2.29 | 10 |  |  |  |  |
| Cetyltrimethylammonium bromide |  |  |  |  |  |  | 25 |  |  |  |  |  | 21 |
